Activity calls are given as the source filed them. No cut-off for these calls is given here.
Assays:
[1] = biological target: T1, Peroxisome proliferator-activated receptor delta (Homo sapiens, UniProt Q03181); assay: Activity against PPAR-delta
T1 sequence (Q03181 whole entry): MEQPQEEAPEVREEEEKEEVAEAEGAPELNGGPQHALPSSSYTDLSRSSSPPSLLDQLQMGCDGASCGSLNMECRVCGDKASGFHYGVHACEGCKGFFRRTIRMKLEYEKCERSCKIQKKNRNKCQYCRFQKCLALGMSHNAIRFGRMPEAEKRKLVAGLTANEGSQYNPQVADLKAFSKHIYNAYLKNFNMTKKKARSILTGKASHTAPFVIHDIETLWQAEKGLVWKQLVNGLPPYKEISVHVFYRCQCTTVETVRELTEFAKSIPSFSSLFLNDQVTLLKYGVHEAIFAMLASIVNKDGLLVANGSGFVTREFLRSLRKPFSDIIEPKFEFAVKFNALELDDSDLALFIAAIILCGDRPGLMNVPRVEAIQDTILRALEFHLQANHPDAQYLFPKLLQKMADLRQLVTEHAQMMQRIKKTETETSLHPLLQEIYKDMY

Rattus norvegicus [2] = assay: Increase of HDL level in cholesterol-fed male rats by FPLC method at 62 mg/kg/day relative to control; format: functional
In short: (§1)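 Groups of six male Sprague–Dawley rats on a cholesterol diet received drug in the diet, ad libitum, for 8 days. Serum lipoproteins separated by FPLC, adapted for robotic automation, and cholesterol quantitated enzymatically by colorimetry. HDL given as % change versus untreated controls, with significance set at p < 0.05.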

Rattus norvegicus [3] = assay: Triglyceride level in cholesterol-fed male rats at 62 mg/kg/day relative to control; format: functional
In short: (§2)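 Male Sprague–Dawley rats on a cholesterol diet, in groups of six, received the compound in the diet ad libitum for 8 days. Serum triglycerides are expressed as % change relative to untreated controls, with significance at p < 0.05 versus controls.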

Rattus norvegicus [4] = assay: Increase of Apolipoprotein A-I level in cholesterol-fed male rats at 62 mg/kg/day relative to control; format: functional
In short: (§3)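 Drug mixed into diet, fed ad libitum for 8 days to groups of six male Sprague–Dawley rats on a cholesterol diet. Serum Apo A-I measured by SDS–polyacrylamide gel electrophoresis or by rat competition ELISA. Reported as % change versus untreated controls, with significance set at p < 0.05.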

Rattus norvegicus [5] = assay: Weight gain in cholesterol-fed male rats at 62 mg/kg/day relative to control; format: functional
In short: (§4)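 Groups of six male Sprague–Dawley rats on a cholesterol diet received the compound in the diet, ad libitum, over 8 days. Body weight gain is reported as % change relative to untreated controls.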

[6] = biological target: T2, Peroxisome proliferator-activated receptor alpha (Rattus norvegicus, UniProt P37230); assay: Activity against PPAR-alpha
T2 sequence (P37230 whole entry): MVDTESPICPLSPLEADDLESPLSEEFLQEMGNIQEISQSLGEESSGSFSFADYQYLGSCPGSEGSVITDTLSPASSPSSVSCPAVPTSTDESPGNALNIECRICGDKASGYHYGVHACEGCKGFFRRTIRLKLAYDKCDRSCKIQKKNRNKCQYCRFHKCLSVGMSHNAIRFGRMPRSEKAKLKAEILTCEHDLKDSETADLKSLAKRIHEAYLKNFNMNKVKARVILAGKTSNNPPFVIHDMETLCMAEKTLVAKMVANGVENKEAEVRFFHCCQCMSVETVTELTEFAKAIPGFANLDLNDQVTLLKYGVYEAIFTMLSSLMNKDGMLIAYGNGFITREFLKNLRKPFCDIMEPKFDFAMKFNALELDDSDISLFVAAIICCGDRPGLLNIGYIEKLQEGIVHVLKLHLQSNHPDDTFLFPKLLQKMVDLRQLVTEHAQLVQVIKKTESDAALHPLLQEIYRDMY

Rattus norvegicus [7] = assay: Increase of total cholesterol level in cholesterol-fed male rats at 62 mg/kg/day relative to control; format: functional
In short: (§5)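 Dietary (ad libitum) dosing of groups of six male Sprague–Dawley rats on a cholesterol diet for 8 days. Serum total cholesterol was quantitated enzymatically by a colorimetric method and expressed as % change relative to untreated controls, with significance at p < 0.05.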

Rattus norvegicus [8] = species on record: Rattus norvegicus; assay: Increase in liver enzyme Aspartate aminotransferase; format: functional; set-up: concentration or dose not given beside the values
Rattus norvegicus [9] = species on record: Rattus norvegicus; assay: Increase in liver enzyme Alkaline phosphatase; format: functional; set-up: concentration or dose not given beside the values
Rattus norvegicus [10] = assay: Increase of HDL level in cholesterol-fed male rats by ultracentrifugation method at 62 mg/kg/day relative to control; format: functional
In short: (§6)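 Cholesterol-fed male Sprague–Dawley rats, six per group, given drug in the diet ad libitum for 8 days. Serum lipoproteins separated by classical ultracentrifugation and HDL cholesterol measured by an enzymatic colorimetric method. Expressed as % change versus untreated controls, with significance set at p < 0.05.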

Rattus norvegicus [11] = assay: Increase of Apolipoprotein A-I level in cholesterol-fed male rats at 63 mg/kg/day relative to control; format: functional; in short: as §3
Rattus norvegicus [12] = assay: Increase of HDL level in cholesterol-fed male rats by FPLC method at 63 mg/kg/day relative to control; format: functional; in short: as §1
Rattus norvegicus [13] = assay: Weight gain in cholesterol-fed male rats at 63 mg/kg/day relative to control; format: functional; in short: as §4
Rattus norvegicus [14] = assay: Increase of HDL level in cholesterol-fed male rats by ultracentrifugation method at 63 mg/kg/day relative to control; format: functional; in short: as §6
Rattus norvegicus [15] = assay: Increase of total cholesterol level in cholesterol-fed male rats at 63 mg/kg/day relative to control; format: functional; in short: as §5
Rattus norvegicus [16] = assay: Triglyceride level in cholesterol-fed male rats at 63 mg/kg/day relative to control; format: functional; in short: as §2
Rattus norvegicus [17] = assay: Weight gain in cholesterol-fed male rats at 79 mg/kg/day relative to control; format: functional; in short: as §4
Rattus norvegicus [18] = assay: Increase of Apolipoprotein A-I level in cholesterol-fed male rats at 79 mg/kg/day relative to control; format: functional; in short: as §3
Cynomolgus monkey = assay: Increase of HDL cholesterol in chow-fed cynomolgus monkey at 12 mg/kg/day; format: functional, Macaca fascicularis
Canis familiaris [19] = assay: Increase of HDL cholesterol in normal-fed dog at 35 mg/kg/day; format: functional, Canis lupus familiaris
Rattus norvegicus [20] = assay: Increase of HDL cholesterol in normal-fed rat at 80 mg/kg/day; format: functional
Rattus norvegicus [21] = assay: Increase of total cholesterol level in cholesterol-fed male rats at 79 mg/kg/day relative to control; format: functional; in short: as §5
Rhesus monkey = assay: Increase of HDL cholesterol in chow-fed rhesus monkey at 12 mg/kg/day; format: functional, Macaca mulatta
Rattus norvegicus [22] = assay: Increase of HDL level in cholesterol-fed male rats by ultracentrifugation method at 79 mg/kg/day relative to control; format: functional
In short: (§7)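 Compound given in the diet, ad libitum, to groups of six male Sprague–Dawley rats on a cholesterol diet for 8 days. Serum lipoproteins were separated by classical ultracentrifugation, and HDL cholesterol was quantitated by an enzymatic colorimetric method. Results are reported as % change relative to untreated controls, with significance at p < 0.05 versus controls.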

Rattus norvegicus [23] = assay: Increase of HDL level in cholesterol-fed male rats by FPLC method at 79 mg/kg/day relative to control; format: functional; in short: as §1
Hamster [24] = assay: Increase of HDL cholesterol in chow-fed hamster at 64 mg/kg/day; format: functional, Cricetulus griseus
Hamster [25] = assay: Increase of HDL cholesterol in normal-fed hamster at 52 mg/kg/day; format: functional, Cricetulus griseus
Rattus norvegicus [26] = assay: Triglyceride level in cholesterol-fed male rats at 79 mg/kg/day relative to control; format: functional; in short: as §2
Hamster [27] = assay: Increase of HDL cholesterol in chow-fed hamster at 45 mg/kg/day; format: functional, organism-based; details: Cricetulus griseus
Rattus norvegicus [28] = assay: Increase of total cholesterol level in cholesterol-fed male rats at 50 mg/kg/day relative to control; format: functional; in short: as §5
Rattus norvegicus [29] = assay: Increase of Apo A-I level in cholesterol-fed male rats at 50 mg/kg/day relative to control; format: functional; in short: as §3
Rattus norvegicus [30] = assay: Increase of HDL cholesterol in normal-fed rat at 50 mg/kg/day; format: functional
Hamster [31] = assay: Increase of HDL cholesterol in normal-fed hamster at 45 mg/kg/day; format: functional, organism-based; details: Cricetinae
Rattus norvegicus [32] = assay: Increase of HDL level in cholesterol-fed male rats by ultracentrifugation method at 50 mg/kg/day relative to control; format: functional; in short: as §6
Rattus norvegicus [33] = assay: Weight gain in cholesterol-fed male rats at 50 mg/kg/day relative to control; format: functional; in short: as §4
Canis familiaris [34] = assay: Increase of HDL cholesterol in normal-fed dog at 250 mg/kg/day; format: functional, organism-based; details: Canis lupus familiaris
Rattus norvegicus [35] = assay: Triglyceride level in cholesterol-fed male rats at 50 mg/kg/day relative to control; format: functional; in short: as §2
Rattus norvegicus [36] = assay: Increase of HDL level in cholesterol-fed male rats by FPLC method at 50 mg/kg/day relative to control; format: functional; in short: as §1
Rattus norvegicus [37] = assay: Increase of total cholesterol level in cholesterol-fed male rats at 57 mg/kg/day relative to control; format: functional; in short: as §5
Rattus norvegicus [38] = assay: Increase of Apolipoprotein A-I level in cholesterol-fed male rats at 57 mg/kg/day relative to control; format: functional; in short: as §3
Rattus norvegicus [39] = assay: Increase of HDL level in cholesterol-fed male rats by ultracentrifugation method at 57 mg/kg/day relative to control; format: functional; in short: as §6
Rattus norvegicus [40] = assay: Weight gain in cholesterol-fed male rats at 57 mg/kg/day relative to control; format: functional; in short: as §4
Rattus norvegicus [41] = assay: Triglyceride level in cholesterol-fed male rats at 57 mg/kg/day relative to control; format: functional; in short: as §2
Rattus norvegicus [42] = assay: Increase of HDL level in cholesterol-fed male rats by FPLC method at 57 mg/kg/day relative to control; format: functional; in short: as §1
Rattus norvegicus [43] = assay: Triglyceride level in cholesterol-fed male rats at 77 mg/kg/day relative to control; format: functional; in short: as §2
Rattus norvegicus [44] = assay: Increase of Apolipoprotein A-I level in cholesterol-fed male rats at 77 mg/kg/day relative to control; format: functional; in short: as §3
Rattus norvegicus [45] = assay: Weight gain in cholesterol-fed male rats at 77 mg/kg/day relative to control; format: functional; in short: as §4
Rattus norvegicus [46] = assay: Increase of HDL level in cholesterol-fed male rats by ultracentrifugation method at 77 mg/kg/day relative to control; format: functional; in short: as §7
Rattus norvegicus [47] = assay: Increase of total cholesterol level in cholesterol-fed male rats at 77 mg/kg/day relative to control; format: functional; in short: as §5
Rattus norvegicus [48] = assay: Increase of HDL level in cholesterol-fed male rats by FPLC method at 77 mg/kg/day relative to control; format: functional; in short: as §1

Compound: CC[C@H]1CCCCN1/C(S)=N/c1cc(Cl)ccc1C
- EC50 [1]: > 100 µM
- Activity (Rattus norvegicus [2]): 404%
- Activity (Rattus norvegicus [3]): -56%
- Activity (Rattus norvegicus [4]): 39%
- Activity (Rattus norvegicus [5]): -88%
- EC50 [6]: > 100 µM
- Activity (Rattus norvegicus [7]): 126%
- Activity (Rattus norvegicus [8]): 85%
- Activity (Rattus norvegicus [9]): 129%
- Activity (Rattus norvegicus [10]): 124%

Compound: CC[C@@H]1CCCCN1/C(S)=N/c1cc(Cl)ccc1C
- EC50 [1]: > 100 µM
- Activity (Rattus norvegicus [11]): 30%
- Activity (Rattus norvegicus [12]): 614%
- Activity (Rattus norvegicus [13]): -105%
- Activity (Rattus norvegicus [14]): 129%
- EC50 [6]: > 100 µM
- Activity (Rattus norvegicus [15]): 167%
- Activity (Rattus norvegicus [16]): -54%
- Activity (Rattus norvegicus [8]): 80%
- Activity (Rattus norvegicus [9]): 105%

Compound: CCC/N=C(\S)Nc1cc(Br)ccc1C
- Activity (Rattus norvegicus [11]): 46%
- Activity (Rattus norvegicus [12]): 306%
- Activity (Rattus norvegicus [13]): -29%
- Activity (Rattus norvegicus [14]): 142%
- Activity (Rattus norvegicus [15]): 47%
- Activity (Rattus norvegicus [16]): -53%
- Activity (Rattus norvegicus [9]): 44%

Compound: Cc1ccc(Cl)cc1N/C(S)=N/CC(C)C
- Activity (Rattus norvegicus [17]): -12%
- Activity (Rattus norvegicus [18]): 77%
- EC50 [1]: > 100 µM
- Activity (Cynomolgus monkey): 100%
- Activity (Canis familiaris [19]): 50%
- Activity (Rattus norvegicus [20]): 75%
- EC50 [6]: > 100 µM
- Activity (Rattus norvegicus [21]): -11%
- Activity (Rhesus monkey): 75%
- Activity (Rattus norvegicus [22]): 104%
- Activity (Rattus norvegicus [23]): 260%
- Activity (Hamster [24]): 15%
- Activity (Hamster [25]): 44%
- Activity (Rattus norvegicus [26]): -54%

Compound: Cc1ccc(C)c(OCCCC(C)(C)C(=O)O)c1 [GEMFIBROZIL]
- Activity (Hamster [27]): inactive
- Activity (Rattus norvegicus [28]): -23%
- Activity (Rattus norvegicus [29]): 54%
- Activity (Rattus norvegicus [30]): 25%
- Activity (Hamster [31]): inactive
- Activity (Rattus norvegicus [32]): 104%
- Activity (Rattus norvegicus [33]): 2%
- Activity (Canis familiaris [34]): inactive
- Activity (Rattus norvegicus [35]): -29%
- Activity (Rattus norvegicus [36]): 139%

Compound: CCC/N=C(\S)Nc1cc(F)ccc1C
- Activity (Rattus norvegicus [37]): 54%
- Activity (Rattus norvegicus [38]): 18%
- Activity (Rattus norvegicus [39]): 152%
- Activity (Rattus norvegicus [40]): -77%
- Activity (Rattus norvegicus [41]): -58%
- Activity (Rattus norvegicus [42]): 312%

Compound: Cc1ccc(Cl)cc1/N=C(\S)NCc1ccccc1
- Activity (Rattus norvegicus [43]): -21%
- Activity (Rattus norvegicus [44]): 27%
- Activity (Rattus norvegicus [45]): 41%
- Activity (Rattus norvegicus [46]): 135%
- Activity (Rattus norvegicus [47]): 97%
- Activity (Rattus norvegicus [48]): 136%
